Here are results for 24 compounds from ChEMBL document CHEMBL1128219, “In vitro antimalarial activity of chalcones and their derivatives” (J Med Chem, 1995).

Data set [1] has as its system Plasmodium falciparum. In words: In vitro antimalarial activity against chloroquine-resistant Plasmodium falciparum CDC/Indochina III W2. Type of data set: functional, organism-based. The gist of the method: (§1)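 Compound DMSO solution diluted 400-fold in RPMI 1640 containing 25 mM Hepes, 32 mM NaHCO3 and 10% human plasma, then 2-fold serial dilutions over 11 concentrations. Parasites exposed 48 h at 37 °C under 5% O2/5% CO2/90% N2, then [3H]hypoxanthine added for a further 18 h. DNA harvested onto glass filters and counted by scintillation. IC50 from logistic dose-response fit.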

Data set [2] is described as follows: Ratio of IC50 of W2 strain to D6 strain. Type of data set: functional. The gist of the method: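 Resistance index is IC50 against chloroquine-resistant P. falciparum W2 (CDC/Indochina III) divided by IC50 against chloroquine-sensitive D6 (CDC/Sierra Leone I). Compounds dissolved in DMSO, diluted 400-fold into RPMI 1640 with 25 mM Hepes, 32 mM NaHCO3 and 10% human plasma, then 2-fold serially over 11 concentrations. Parasites were exposed for 48 h at 37 °C (5% O2, 5% CO2, 90% N2), then given [3H]hypoxanthine for 18 h. IC50 came from logistic fits.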

Data set [3] deals with Plasmodium falciparum. Put plainly: In vitro antimalarial activity against chloroquine-sensitive Plasmodium falciparum D6 (CDC/Sierra Leone I). Type of data set: functional, organism-based. The gist of the method:
as §1

The test system of data set [4] is Plasmodium falciparum. In words: In vitro antimalarial activity against chloroquine-sensitive Plasmodium falciparum CDC/Sierra Leone I D6; Not active. The class given is functional, organism-based. The gist of the method: as §1
Data set [5] relates to Plasmodium falciparum. Put plainly: In vitro antimalarial activity against chloroquine-resistant Plasmodium falciparum CDC/Indochina III W2; Not active. The class given is functional, organism-based. The gist of the method: as §1
Data set [6] deals with Plasmodium falciparum. In words: In vitro antimalarial activity against chloroquine-sensitive Plasmodium falciparum D6 (CDC/Sierra Leone I); Not active. Type of data set: functional, organism-based. The gist of the method: as §1
A short description of data set [7]: Compound was evaluated for the pKa value in water at 20 degrees Centigrade. The class given is physicochemical.

For the compound `COc1ccc(OC)c(C(=O)/C=C\c2ccc(Cl)cc2Cl)c1`, the IC50 stood at 750 nM with Plasmodium falciparum [1] and 920 nM in the data set on Plasmodium falciparum [3]. Also, the Resistance index in data set [2] stood at 0.8.

Regarding `O=C(/C=C\c1ccnc2ccccc12)c1ccc(Cl)c(Cl)c1`, the half-maximal inhibitory concentration (IC50) in the data set with Plasmodium falciparum [1] is 800 nM; with Plasmodium falciparum [3] it was 1690 nM. Besides, in data set [2], the Resistance index was determined as 0.5.

For the compound `COc1ccc(C(=O)CCc2ccc(Cl)cc2Cl)c(OC)c1`, the IC50 entry was “Not Active” in the data set with Plasmodium falciparum [4], above 15000 nM with Plasmodium falciparum [1], “Not Active” in the data set with Plasmodium falciparum [5] and above 15000 nM in the data set with Plasmodium falciparum [3].

Turning to `COc1ccc(C(=O)/C=C/c2cc3ccccc3nc2Cl)c(OC)c1`, the IC50 in the data set on Plasmodium falciparum [1] is 1000 nM; in the data set on Plasmodium falciparum [3], 1290 nM. Also, in data set [2], the Resistance index is 0.8.

For the compound `COc1ccc(C(=O)/C=C/c2ccc(Cl)cc2Cl)c(OC)c1`, the 50% inhibitory concentration (IC50) in the data set with Plasmodium falciparum [1] came to 900 nM; in the data set with Plasmodium falciparum [3], 770 nM. For the same compound, the Resistance index in data set [2] amounted to 1.2.

Turning to `COc1ccc(OC)c(C(=O)/C=C/c2cccc(Cl)c2Cl)c1`, the half-inhibitory concentration (IC50) came to 920 nM with Plasmodium falciparum [1] and 1100 nM in the data set with Plasmodium falciparum [3]. For the same compound, the Resistance index in data set [2] came to 0.8.

For `COc1ccc(C(=O)/C=C/c2cccc(Cl)c2Cl)c(OC)c1`, the half-maximal inhibitory concentration (IC50) in the data set with Plasmodium falciparum [1] amounted to 1380 nM; in the data set on Plasmodium falciparum [3] it was 1290 nM. For the same compound, the Resistance index in data set [2] was 1.1.

On to `O=C(/C=C/c1cc2ccccc2nc1Cl)c1cccnc1`, for which the IC50 in the data set on Plasmodium falciparum [1] was determined as 710 nM; in the data set with Plasmodium falciparum [3], 2530 nM. In data set [2], the Resistance index amounted to 0.3.

Consider `COc1ccc(/C=C/C(=O)c2ccc(Cl)cc2Cl)c(OC)c1`, for which the 50% inhibitory concentration (IC50) with Plasmodium falciparum [1] is 3800 nM; with Plasmodium falciparum [3], 3400 nM. Also, in data set [2], the Resistance index amounted to 1.1.

`COc1ccc(C(=O)CCc2ccc(F)c(F)c2)c(OC)c1`: the IC50 is above 16000 nM in the data set with Plasmodium falciparum [1], “Not Active” in the data set on Plasmodium falciparum [5], “Not Active” in the data set with Plasmodium falciparum [6] and above 16000 nM in the data set on Plasmodium falciparum [3].

Consider `COc1ccc(/C=C(\C)C(=O)c2ccc(Cl)cc2Cl)c(OC)c1`, for which the IC50 in the data set with Plasmodium falciparum [1] is above 14000 nM; in the data set on Plasmodium falciparum [5] it was “Not Active”; with Plasmodium falciparum [6] it was “Not Active”; with Plasmodium falciparum [3], above 14000 nM.

In the case of `O=C(/C=C/c1ccc(Cl)cc1Cl)c1ccc(-n2ccnc2)cc1`, the 50% inhibitory concentration (IC50) with Plasmodium falciparum [1] was determined as 1180 nM; in the data set with Plasmodium falciparum [3] it was 900 nM. For the same compound, the Resistance index in data set [2] is 1.3.

With `COc1ccc(C(=O)/C(C)=C/c2ccc(Cl)cc2Cl)c(OC)c1`, the results for the half-maximal inhibitory concentration (IC50) with Plasmodium falciparum [1] and with Plasmodium falciparum [3] were 2460 nM and 6260 nM, respectively. Besides, the Resistance index in data set [2] is 0.4.

`O=C(/C=C/c1cc2ccccc2nc1Cl)c1ccc(F)cc1F`: the IC50 in the data set with Plasmodium falciparum [1] is 1000 nM; with Plasmodium falciparum [3], 980 nM. Besides, the Resistance index in data set [2] was found to be 1.

Regarding `O=C(/C=C\c1ccnc2ccccc12)c1cc(Cl)ccc1Cl`, the IC50 with Plasmodium falciparum [1] is 230 nM; in the data set with Plasmodium falciparum [3], 190 nM. Moreover, the Resistance index in data set [2] turned out to be 1.2.

In the case of `COc1ccc(C(=O)/C=C/c2ccc(F)cc2F)c(OC)c1`, the half-inhibitory concentration (IC50) turned out to be 1900 nM in the data set with Plasmodium falciparum [1] and 1950 nM in the data set with Plasmodium falciparum [3]. In data set [2], the Resistance index was 1.

On to `COc1ccc(/C=C/C(=O)c2ccc(F)cc2F)c(OC)c1`, for which the half-maximal inhibitory concentration (IC50) with Plasmodium falciparum [1] amounted to 11100 nM; in the data set with Plasmodium falciparum [3], 19100 nM. Also, in data set [2], the Resistance index stood at 0.6.

In the case of `COc1ccc(C(=O)/C=C/c2ccc(F)c(F)c2)c(OC)c1`, the concentration for half-maximal inhibition (IC50) worked out at 2090 nM in the data set on Plasmodium falciparum [1] and 2100 nM with Plasmodium falciparum [3]. Also, in data set [2], the Resistance index was determined as 1.

In turn, `c1ccc2cnccc2c1` [ISOQUINOLINE] came in with a pKa in data set [7] of 5.4.

As for `COc1cccc(OC)c1C(=O)/C=C\c1ccc(Cl)cc1`, the IC50 in the data set on Plasmodium falciparum [1] was determined as 770 nM; in the data set with Plasmodium falciparum [3] it was 1240 nM. The Resistance index in data set [2] stood at 0.6.

With `COc1ccc(C(=O)/C=C/c2cc3ccccc3nc2Cl)cc1OC`, the half-inhibitory concentration (IC50) turned out to be 510 nM with Plasmodium falciparum [1] and 720 nM with Plasmodium falciparum [3]. Also, the Resistance index in data set [2] stood at 0.7.

In the case of `COc1ccc(C(=O)/C=C\c2ccc(Cl)cc2Cl)c(OC)c1OC`, the IC50 in the data set on Plasmodium falciparum [1] came to 360 nM; in the data set on Plasmodium falciparum [3], 430 nM. For the same compound, in data set [2], the Resistance index worked out at 0.8.

Take `COc1ccc(C(=O)/C=C/c2cccc(Cl)c2Cl)cc1OC`: the IC50 in the data set with Plasmodium falciparum [1] was 1140 nM; with Plasmodium falciparum [3] it was 1960 nM. Besides, the Resistance index in data set [2] was 0.6.

For the compound `COc1ccc(C(=O)/C=C/c2ccc(C(F)(F)F)cc2)c(OC)c1`, the results for the IC50 with Plasmodium falciparum [1] and in the data set on Plasmodium falciparum [3] were 750 nM and 680 nM, respectively. Also, the Resistance index in data set [2] came to 1.1.
